Results from ChEMBL document CHEMBL4406856, “Structure based design, synthesis and in vitro antitumour activity of tiazofurin stereoisomers with nitrogen functions at the C-2' or C-3' positions” (Eur J Med Chem, 2019).
pIC50: −log10 of the molar value. Activity calls are given as the source filed them. No cut-off for these calls is given here.

Tests used:
K562 [1] = assay: Induction of apoptosis in human K562 cells incubated for 24 hrs by annexin V FITC and propidium iodide staining based flow cytometry relative to control; assay type: functional; design: concentration or dose not given beside the values
K562 [2] = assay: Antiproliferative activity against human K562 cells assessed as reduction in cell growth incubated for 72 hrs by MTT assay; assay type: functional, cell-based; conditions: K562, 72 h
Outline: (§1)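 Colorimetric MTT assay on human tumour lines K562 (chronic myeloid leukemia), HL-60 (promyelocytic leukemia), Jurkat (T cell leukemia), Raji (Burkitt's lymphoma), HT-29 (colorectal adenocarcinoma), HeLa (cervix adenocarcinoma) and normal lung fibroblast MRC-5; cells exposed to compounds for 72 h.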

HL-60 = assay: Antiproliferative activity against human HL60 cells assessed as reduction in cell growth incubated for 72 hrs by MTT assay; assay type: functional, cell-based; conditions: HL-60, 72 h
Outline: (§2)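 Colorimetric MTT assay on human tumour lines K562 (chronic myeloid leukemia), HL-60 (promyelocytic leukemia), Jurkat (T cell leukemia), Raji (Burkitt's lymphoma), HT-29 (colorectal adenocarcinoma), HeLa (cervix adenocarcinoma) and normal lung fibroblast MRC-5; cells exposed to compounds for 72 h. IC50 taken as concentration giving 50% growth inhibition versus untreated control.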

Jurkat = assay: Antiproliferative activity against human Jurkat cells assessed as reduction in cell growth incubated for 72 hrs by MTT assay; assay type: functional, cell-based; outline: as §2
Raji = assay: Antiproliferative activity against human Raji cells assessed as reduction in cell growth incubated for 72 hrs by MTT assay; assay type: functional, cell-based; outline: as §1
HT-29 = assay: Antiproliferative activity against human HT-29 cells assessed as reduction in cell growth incubated for 72 hrs by MTT assay; assay type: functional, cell-based; conditions: HT-29, 72 h; outline: as §2
HeLa = assay: Antiproliferative activity against human HeLa cells assessed as reduction in cell growth incubated for 72 hrs by MTT assay; assay type: functional, cell-based; outline: as §2
MRC5 = assay: Cytotoxicity against human MRC5 cells assessed as reduction in cell viability incubated for 72 hrs by MTT assay; assay type: cell-based; conditions: MRC5, 72 h; outline: as §1
K562 [3] = assay: Potency index, ratio of tiazofurin IC50 to compound IC50 for cytotoxicity against human K562 cells incubated for 72 hrs by MTT assay; assay type: functional
K562 [4] = assay: Potency index, ratio of doxorubicin IC50 to compound IC50 for cytotoxicity against human K562 cells incubated for 72 hrs by MTT assay; assay type: functional
K562 [5] = assay: Cell cycle arrest in human K562 cells assessed as accumulation in G2/M phase incubated for 72 hrs by propidium iodide staining based flow cytometry (reference value: 15.45%); assay type: functional
Outline: (§3)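 Exponentially growing K562 cells treated for 24 or 72 h, untreated cells as control; cells stained with propidium iodide and DNA content read by flow cytometry. Phase distribution (subG1, G0/G1, S, G2/M) taken from one-parameter histograms, subG1 scored as hypodiploid, apoptotic cells.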

K562 [6] = assay: Cell cycle arrest in human K562 cells assessed as accumulation in S phase incubated for 72 hrs by propidium iodide staining based flow cytometry (reference value: 36.05%); assay type: functional; outline: as §3
K562 [7] = assay: Cell cycle arrest in human K562 cells assessed as accumulation in G0/G1 phase incubated for 72 hrs by propidium iodide staining based flow cytometry (reference value: 45.43%); assay type: functional; outline: as §3
K562 [8] = assay: Cell cycle arrest in human K562 cells assessed as accumulation in SubG1 phase incubated for 72 hrs by propidium iodide staining based flow cytometry (reference value: 3.07%); assay type: functional; outline: as §3
K562 [9] = assay: Induction of apoptosis in human K562 cells incubated for 72 hrs by annexin V FITC and propidium iodide staining based flow cytometry relative to control; assay type: functional; design: concentration or dose not given beside the values
Outline: (§4)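 K562 cells treated for 72 h, stained with Annexin V-FITC/propidium iodide and analysed by flow cytometry. Apoptotic, necrotic and live fractions scored as percent of gated cells; specific apoptosis and specific necrosis calculated from these counts.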

K562 [10] = assay: Induction of necrosis in human K562 cells incubated for 72 hrs by annexin V FITC and propidium iodide staining based flow cytometry relative to control; assay type: functional; design: concentration or dose not given beside the values; outline: as §4
K562 [11] = assay: Induction of apoptosis in human K562 cells assessed as Bcl2 level incubated for 72 hrs by Western blot analysis (reference value: 100%); assay type: functional
Outline: (§5)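 K562 cells treated for 72 h; Bcl-2, BAX, caspase 3 precursor (32 kDa), caspase 3 active subunit (18 kDa) and PARP (112 and 85 kDa) measured by Western blot and expressed as % of untreated control.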

K562 [12] = assay: Induction of apoptosis in human K562 cells assessed as Bax level incubated for 72 hrs by Western blot analysis (reference value: 100%); assay type: functional; outline: as §5
K562 [13] = assay: Induction of apoptosis in human K562 cells assessed as 32 kDa Caspase 3 precursor level incubated for 72 hrs by Western blot analysis (reference value: 100%); assay type: functional; outline: as §5
K562 [14] = assay: Induction of apoptosis in human K562 cells assessed as 18 kDa Caspase 3 active subunit level incubated for 72 hrs by Western blot analysis (reference value: 100%); assay type: functional; outline: as §5
K562 [15] = assay: Induction of apoptosis in human K562 cells assessed as 112 kDa PARP level incubated for 72 hrs by Western blot analysis (reference value: 100%); assay type: functional; outline: as §5
K562 [16] = assay: Induction of apoptosis in human K562 cells assessed as 85 kDa PARP level incubated for 72 hrs by Western blot analysis (reference value: 100%); assay type: functional; outline: as §5
K562 [17] = assay: Induction of necrosis in human K562 cells incubated for 24 hrs by annexin V FITC and propidium iodide staining based flow cytometry relative to control; assay type: functional; design: concentration or dose not given beside the values
K562 [18] = assay: Cell cycle arrest in human K562 cells assessed as accumulation in G2/M phase incubated for 24 hrs by propidium iodide staining based flow cytometry (reference value: 14.29%); assay type: functional; outline: as §3
[19] = Ratio of compound IC50 to tiazofurin IC50 for cytotoxicity against human MRC5 cells incubated for 72 hrs by MTT assay; assay type: cell-based; conditions: read-out: Ratio IC50
K562 [20] = assay: Cell cycle arrest in human K562 cells assessed as accumulation in S phase incubated for 24 hrs by propidium iodide staining based flow cytometry (reference value: 48.38%); assay type: functional; outline: as §3
K562 [21] = assay: Cell cycle arrest in human K562 cells assessed as accumulation in G0/G1 phase incubated for 24 hrs by propidium iodide staining based flow cytometry (reference value: 36.28%); assay type: functional; outline: as §3
K562 [22] = assay: Cell cycle arrest in human K562 cells assessed as accumulation in sub-G1 phase incubated for 24 hrs by propidium iodide staining based flow cytometry (reference value: 1.05%); assay type: functional; outline: as §3
K562 [23] = assay: Cell cycle arrest in human K562 cells assessed as decrease in cell accumulation at G2/M phase incubated for 72 hrs by propidium iodide staining based flow cytometry relative to tiazofurin; assay type: functional; outline: as §3
K562 [24] = assay: Induction of apoptosis in human K562 cells incubated for 72 hrs by annexin V FITC and propidium iodide staining based flow cytometry relative to tiazofurin; assay type: functional; outline: as §4
K562 [25] = assay: Induction of apoptosis in human K562 cells assessed as reduction in cell membrane integrity at cytotoxic IC50 incubated for 72 hrs by acridine orange and ethidium bromide double staining based fluorescence microscopy; assay type: functional
K562 [26] = assay: Genotoxicity in human K562 cells assessed as increase in DNA damage at cytotoxic IC50 incubated for 72 hrs by comet assay; assay type: toxicity, cell-based; conditions: k562, 72 h
Outline: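 Modified alkaline comet assay: cells set in agarose on slides, electrophoresed horizontally, stained with ethidium bromide and imaged by fluorescence microscopy. 50 comets scored per sample; mean tail moment used as the DNA-damage measure.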

SMILES	Activity (K562 [1]) [%]	pIC50 (K562 [2])	pIC50 (HT-29)	Activity (K562 [5]) [%]	Activity (K562 [6]) [%]	Activity (K562 [7]) [%]	Activity (K562 [8]) [%]	Activity (K562 [9]) [%]	Activity (K562 [10]) [%]	Activity (K562 [11]) [%]	Activity (K562 [12]) [%]	Activity (K562 [13]) [%]	Activity (K562 [14]) [%]	Activity (K562 [15]) [%]	Activity (K562 [16]) [%]	Activity (K562 [17]) [%]	Activity (K562 [18]) [%]	Activity (K562 [20]) [%]	Activity (K562 [21]) [%]	Activity (K562 [22]) [%]	also measured
CC(=O)N[C@H]1[C@H](O)[C@@H](CO)O[C@H]1c1nc(C(N)=O)cs1	10.64	8.21	< 4.00	11.66	36.13	38.86	13.36	22.85	7.29	149.59	141.43	777.09	59.32	477.15	534.18	1.23	17.67	46.93	33.62	2.11	pIC50 (HL-60): 4.89; pIC50 (Jurkat): < 4.00; pIC50 (Raji): 5.59; pIC50 (HeLa): < 4.00; pIC50 (MRC5): 5.49; Ratio IC50 (K562 [3]): 309; Ratio IC50 (K562 [4]): 40; selectivity ratio at 72 h [19]: 9; fold change (FC) (K562 [23]): 2 - 2.4; fold change (FC) (K562 [24]): 2
NC(=O)c1csc([C@@H]2O[C@H](CO)[C@@H](O)[C@@H]2N)n1	7.07	5.71	4.63	10.79	34.2	37.94	17.08	23.39	9.82	414.66	193	1144.41	153.73	387.73	570.91	9.58	9.11	52.43	36.67	2.58	pIC50 (HL-60): 5.99; pIC50 (Jurkat): 7.40; pIC50 (Raji): 5.99; pIC50 (HeLa): 5.99; pIC50 (MRC5): < 4.00; fold change (FC) (K562 [23]): 2 - 2.4; fold change (FC) (K562 [24]): 2
NC(=O)c1csc([C@@H]2O[C@H](CO)[C@@H](O)[C@H]2O)n1 [TIAZOFURIN]	-0.34			5.74	33.62	35.66	24.99	13.71	13.71	344.33	338.37	1302.79	89.69	299.68	214.99	3.76	7.55	53.16	37.08	2.22	Activity (K562 [25]): Active; Activity (K562 [26]): Toxic
[N-]=[N+]=N[C@H]1[C@H](O)[C@@H](CO)O[C@H]1c1nc(C(N)=O)cs1	12.47	5.20	5.61	13.6	35.15	37.65	13.59	12.86	6.24	35.23	186.25	3222.35	156.25	355.91	169.74	1.26	20.75	47.46	29.73	2.32	pIC50 (HL-60): 5.12; pIC50 (Jurkat): < 4.00; pIC50 (Raji): 4.39; pIC50 (HeLa): 4.52; pIC50 (MRC5): < 4.00; fold change (FC) (K562 [23]): 2 - 2.4
COc1cccc2c1C(=O)c1c(O)c3c(c(O)c1C2=O)C[C@@](O)(C(=O)CO)C[C@@H]3O[C@H]1C[C@H](N)[C@H](O)[C@H](C)O1 [DOXORUBICIN]			6.82																		
